Data taken from PMC8099784 (Redox Biology, 2021).
Read-outs that look alike come from different tables or passages of the source. One block for each molecule: values may come before it. Peptide text beside a SMILES is read from it. * marks the point of attachment. Cbz = O=C(OCc1ccccc1)*; CH2F = FC*

Tests used:
[1] = target: T1, Human Prdx II (Homo sapiens, UniProt P32119); assay: Peroxidase activity of recombinant Prdx II; type: biochemical; settings: Amplex Red probe, Fig. 4I
T1 sequence (P32119 1-198): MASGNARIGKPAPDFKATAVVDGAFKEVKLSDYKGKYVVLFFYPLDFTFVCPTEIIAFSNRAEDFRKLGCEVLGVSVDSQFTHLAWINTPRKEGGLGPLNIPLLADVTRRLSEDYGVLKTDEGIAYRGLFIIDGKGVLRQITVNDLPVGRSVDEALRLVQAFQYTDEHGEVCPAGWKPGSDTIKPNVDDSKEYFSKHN
How it was run: (§1)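 Human Prdx I or II cloned in pET28a, expressed in E. coli BL21, purified. In 50 mM sodium phosphate pH 7.4, enzyme (30 μM solution) preincubated with compound 30 min at RT. H2O2 (10 μM solution) added for 10 min, then Amplex Red (50 μM solution) with HRP (1 U/mL solution) for 10 min. Fluorescence ex 535/em 595 nm; n = 3.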

[2] = system: A549; assay: MTT cell viability assay, A549 cells; type: cell-based; settings: Homo sapiens, A549, read-out: IC50 (μM) A549
How it was run: (§2)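 Cells kept in RPMI 1640 with 10% FBS and penicillin/streptomycin at 37 °C, 5% CO2. Seeded at 5 × 10^3 cells/well overnight, exposed to a concentration series for the stated time. MTT (5 mg/mL) added for 4 h, crystals dissolved in DMSO, absorbance read at 570 nm. Normalized to DMSO vehicle; three independent runs; IC50 by curve fitting.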

[3] = system: HepG2; assay: MTT cell viability assay, HepG2 cells; type: cell-based, human; settings: for effect on 23-induced cell morphological changes and cell viability: HepG2, 10 μM pretreated 1 h; for effect of caspase inhibitors on the effects of 23 on cell viability: HepG2, pretreated 2 h (Z-VAD-FMK 10 μM, Ac-DEVD-CHO 50 μM, Z-LEHD-FMK TFA 20 μM)
How it was run: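 HepG2 at 5 × 10^3 cells/well, overnight, in RPMI 1640 with 10% FBS. Dose series for 24 h, or 2.5 μM for 24 h after pretreatment: MitoQ 1 μM for 1 h; Fer-1, DFO or Z-VAD-FMK 10 μM for 1 h; or Z-VAD-FMK 10 μM, Ac-DEVD-CHO 50 μM or Z-LEHD-FMK 20 μM for 2 h. MTT 4 h, DMSO, 570 nm. Morphology imaged by inverted microscopy.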

[4] = system: HBE; assay: MTT cell viability assay, HBE normal lung cells; type: cell-based, human; settings: read-out: IC50 (μM) HBE
How it was run: as §2

[5] = target: T2, Human Prdx I (Homo sapiens, UniProt Q06830); assay: Peroxidase activity of recombinant Prdx I; type: biochemical; settings: Amplex Red probe, Fig. 4H
T2 sequence (Q06830 1-199): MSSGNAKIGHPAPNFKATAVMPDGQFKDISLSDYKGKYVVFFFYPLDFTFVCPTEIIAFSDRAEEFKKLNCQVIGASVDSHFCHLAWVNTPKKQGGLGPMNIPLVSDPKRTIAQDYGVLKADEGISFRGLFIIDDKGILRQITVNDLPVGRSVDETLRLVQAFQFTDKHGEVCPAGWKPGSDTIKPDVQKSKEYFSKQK
How it was run: as §1

[6] = system: 7860; assay: MTT cell viability assay, 7860 cells; type: cell-based, human
How it was run: as §2

[7] = system: A2780; assay: MTT cell viability assay, A2780 cells; type: cell-based; settings: Homo sapiens, A2780, read-out: IC50 (μM) A2780
How it was run: as §2

[8] = system: HepG2 cells; assay: ROS detection by DCFH-DA, HepG2; type: cell-based, human; settings: then 2.5 μM 23 for 24 h
How it was run: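 Cells seeded at 1.6 × 10^5 per well and exposed to treatment; HepG2 variants used MitoQ 1 μM for 1 h or a caspase-inhibitor pretreatment before 2.5 μM for 24 h. Trypsinized cells incubated 30 min in PBS with 10 μM DCFH-DA. Green fluorescence read on the FL1 flow-cytometry channel.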

[9] = system: HepG2 cells; assay: C11-BODIPY lipid peroxidation assay, HepG2; type: cell-based, human; settings: HepG2, 10 μM pretreated 1 h, then 2.5 μM 23 for 24 h
How it was run: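 HepG2, 1.6 × 10^5 cells/well. Treated at 1.25, 2.5 or 5 μM for 24 h, or 2.5 μM for 0–24 h; some wells pretreated 1 h with Fer-1, DFO or Z-VAD-FMK (each 10 μM). Trypsinized cells stained in PBS with 1.5 μM C11-BODIPY, 15 min, 37 °C; FL1 flow cytometry. Mean ± SD, n = 3.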

[10] = system: HepG2 cells; assay: Mitochondrial membrane potential; type: cell-based, human; settings: HepG2, 10 μM pretreated 2 h, then 2.5 μM 23 for 24 h
How it was run: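 Cells seeded at 1.6 × 10^5 per well and exposed to treatment. Loaded with JC-1 for 1 h at 37 °C, washed twice in PBS, then held in serum-free medium. Red/green fluorescence ratio measured by flow cytometry.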

peroxidase activity of recombinant Prdx II [1]: effectively inhibited
IC50 [2]: 8.5 ± 1 µM
IC50 ([3]; Homo sapiens, HepG2, read-out: IC50 (μM) HepG2): 7.3 ± 0.8 µM
peroxidase activity of recombinant Prdx I [5]: effectively inhibited
IC50 [7]: 5.4 ± 0.9 µM
Compound: C=C1C(=O)[C@]23C[C@H]1C[C@H](OC(C)=O)[C@H]2[C@]1(C)[C@@H](OC(C)=O)C[C@H](O)C(C)(C)[C@H]1C(=O)[C@@H]3OC(C)=O [Adenanthin]
IC50 ([4]; Homo sapiens, HBE): 7.7 ± 1.1 µM
IC50 ([6]; Homo sapiens, 786-0, read-out: IC50 (μM) 7860): 5.5 ± 0.6 µM

Compound: COC1=C(OC)C(=O)C(CCCCCCCCCC[P+](c2ccccc2)(c2ccccc2)c2ccccc2)=C(C)C1=O [MitoQ]
effect on 23-induced cell viability inhibition ([3]; HepG2, pretreated 1 μM 1 h, then 2.5 μM 23 for 24 h, MTT): reversed
effect on 23-induced ROS accumulation ([8]; HepG2, pretreated 1 μM 1 h): reversed

Compound: CCOC(=O)c1ccc(NC2CCCCC2)c(N)c1 [Fer-1]
effect on 23-induced lipid peroxidation [9]: attenuated
effect on 23-induced cell morphological changes and cell viability ([3]; then 2.5 μM 23 for 24 h, MTT): markedly blocked

Compound: N.N.[Cl][Pt][Cl] [Cisplatin]
IC50 ([3]; read-out: IC50 (μM) HepG2, cytotoxicity, MTT, mean ± SD): 8.5 ± 0.4 µM
IC50 ([4]; cytotoxicity, MTT, normal lung cell line, mean ± SD): 9.2 ± 1.4 µM
IC50 ([6]; read-out: IC50 (μM) 7860, cytotoxicity, MTT, mean ± SD): 13.5 ± 1.3 µM

Compound: CC(=O)N(O)CCCCCNC(=O)CCC(=O)N(O)CCCCCNC(=O)CCC(=O)N(O)CCCCCN [DFO]
effect on 23-induced lipid peroxidation [9]: attenuated
effect on 23-induced cell morphological changes and cell viability ([3]; then 2.5 μM 23 for 24 h, MTT): markedly blocked

Compound: CC(=O)N[C@@H](CC(=O)O)C(=O)N[C@@H](CCC(=O)O)C(=O)N[C@H](C(=O)N[C@H](C=O)CC(=O)O)C(C)C [Ac-DEVD-CHO]
effect of caspase inhibitors on the effects of 23 on cell viability ([3]; then 2.5 μM 23 for 24 h): partially reversed

Compound: COC(=O)C[C@H](NC(=O)[C@H](C)NC(=O)[C@@H](NC(=O)OCc1ccccc1)C(C)C)C(=O)CF [Z-VAD-FMK] (Cbz-Val-Ala-Asp(OMe)-CH2F)
effect on 23-induced cell morphological changes and cell viability ([3]; then 2.5 μM 23 for 24 h, MTT): markedly blocked
effect of caspase inhibitors on the effects of 23 on cell viability ([3]; then 2.5 μM 23 for 24 h): partially reversed
effect on the changes in MMP caused by 23 [10]: no effect
effect on the changes in ROS caused by 23 ([8]; HepG2, 10 μM pretreated 2 h): no effect

Compound: COC(=O)CC[C@H](NC(=O)[C@H](CC(C)C)NC(=O)OCc1ccccc1)C(=O)N[C@@H](Cc1cnc[nH]1)C(=O)N[C@@H](CC(=O)OC)C(=O)CF.O=C(O)C(F)(F)F [Z-LEHD-FMK TFA] (Cbz-LE(OMe)HD(OMe)-CH2F)
effect of caspase inhibitors on the effects of 23 on cell viability ([3]; then 2.5 μM 23 for 24 h): partially reversed
